Assay results: PubChem BioAssay AID822 (SRMLSC, 2007)
Activity calls are given as the source filed them.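 The calls were made as follows: active = half-maximal effective dose for blocking growth of human endothelial cells at most 100 µM; inactive = the rest.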

Assay: growth suppression of umbilical vein endothelial cells – cell-based, HUVEC, ATP luminescence, dose response (AID 822);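 also: cells exposed to compound for 72 h before the ATP read; 100% = median luminescence of untreated cell-only control wells on each plate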
Details: HUVEC proliferation, viability ATP luminescence; at 20 µM (top of the series)
Summary of the method: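 Test system: HUVEC; Input: 1250 HUVEC cells seeded per well; Doses: 0.039–20 µM, 0.2% DMSO; Evaluation: % viability versus median cell-only wells, EC50 from 4-parameter fit; Medium: EBM plus 2% FBS; Incubation: compound treatment 72 h, 37 °C; Signal: luminescent ATP measurement with CellTiter-Glo reagent; Plate: collagen-coated multiwell plates.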

For `Cc1ccc(NC(=O)C(C)N2C(=O)c3ccccc3C2=O)cc1` (configuration not stated), which viability is on record?
The viability was 90.9% (inactive).

Which viability does the source give for `O=C(CC1SCCNC1=O)Nc1cc(Cl)cc(Cl)c1` (configuration not stated) here?
Its viability is 96.6% (inactive).

For `CCOC(=O)c1c(NC(=O)C2COc3ccccc3O2)sc(C(C)=O)c1C` (configuration not stated), which viability is on record?
The viability was 112% (inactive).

With `CCOC(=O)N1CCN(C(=O)c2nn(-c3ccc(C)cc3)c(=O)c3c2c2ccccc2n3C)CC1` as the compound, how does the viability read?
Its viability is 89.2% (inactive).

For `COc1ccc(Cl)cc1C(=O)n1nc(C)cc1C`, which viability is on record?
The viability was 96.7% (inactive).

With `O=C(Nc1nc(NC(=O)c2ccco2)n(-c2ccccc2)n1)c1ccccc1` as the compound, how does the viability read?
Its viability is 84.5% (inactive).

With `Cc1ccc(C(C#N)c2ccc(C(=O)c3ccc(F)cc3)cc2)cc1` (configuration not stated) as the compound, how does the viability read?
The viability was 84% (inactive).

For `Cc1sc2nc(SCC(=O)NCc3ccco3)n(CCc3ccccc3)c(=O)c2c1C`, which viability is on record?
The viability was 91.5% (inactive).

For `Cc1nc2cc(N3CCCCC3)c(NC(=O)c3cccnc3)cc2c(=O)n1Cc1ccccc1`, which viability is on record?
The viability was 89.3% (inactive).

Which viability does the source give for `COc1ccc(CCC(=O)N2CCN(C3CCCCC3)CC2)cc1` here?
Its viability is 99.8% (inactive).

Which viability does the source give for `C=CCn1c(SCC(=O)NC(=O)NCc2ccco2)nc2sc(CC)cc2c1=O` here?
Its viability is 86.9% (inactive).

With `CN(C)C(=O)CSc1cccc2cccnc12` as the compound, how does the viability read?
Its viability is 84.4% (inactive).

For `Clc1ccc(Cn2cc(/C=N/n3cnnc3)c3ccccc32)c(Cl)c1`, which viability is on record?
Its viability is 87.3% (inactive).

With `O=C(Cc1sc(-c2ccccc2Cl)nc1-c1ccccc1)Nc1ccc(F)cc1` as the compound, how does the viability read?
The viability was 83.5% (inactive).

For `Cn1c(=O)c2cc(NCc3ccccc3)nnc2n(C)c1=O`, which viability is on record?
The viability was 92.6% (inactive).

With `Clc1ccc(-c2nc(NCCN3CCOCC3)c3ccccc3n2)cc1` as the compound, how does the viability read?
The viability was 86% (inactive).

With `CSc1nncc(=O)[nH]1` as the compound, how does the viability read?
Its viability is 96.7% (inactive).

For `Cc1cc(C)n(-c2nc(Nc3ccccc3C)nc(-n3nc(C)cc3C)n2)n1`, which viability is on record?
Its viability is 118% (inactive).

For `CCOc1ccc(OCc2ccc(C(=O)NCC3CCCO3)o2)cc1` (configuration not stated), which viability is on record?
Its viability is 116% (inactive).

For `O=C(CN1CCN(S(=O)(=O)c2ccc(F)cc2)CC1)Nc1ccc2c(c1)OCO2`, which viability is on record?
Its viability is 116% (inactive).

For `CCC(C)(C)n1nnnc1C(c1cc2cc(C)cc(C)c2[nH]c1=O)N1CCN(Cc2ccc3c(c2)OCO3)CC1` (configuration not stated), which viability is on record?
The viability was 80.5% (inactive).

For `COCCn1c(C)cc(C(=O)CSc2nc3ccccc3o2)c1C`, which viability is on record?
Its viability is 96.1% (inactive).

With `c1ccc2c(c1)oc1c(NCCCN3CCOCC3)ncnc12` as the compound, how does the viability read?
Its viability is 96.1% (inactive).

With `O=S1(=O)c2ccccc2N=NN1Cc1cc(Cl)cc(Cl)c1` as the compound, how does the viability read?
The viability was 84.9% (inactive).

For `C=CCn1c(O)c(C2=c3ccccc3=NC2=O)s/c1=N/c1nccs1`, which viability is on record?
Its viability is 85.2% (inactive).

For `NC(=O)Cc1c[nH]c2cccc(O)c12`, which viability is on record?
The viability was 103% (inactive).

With `Cc1cc(C(=O)OC(C)C(=O)Nc2cccc(S(=O)(=O)N3CCOCC3)c2)c(C)o1` (configuration not stated) as the compound, how does the viability read?
Its viability is 101% (inactive).

Which viability does the source give for `O=C(/C=C/NNC(=O)c1ccccc1)c1ccccc1` here?
Its viability is 109% (inactive).

With `O=C(Nc1cccnc1)c1ccc(Br)s1` as the compound, how does the viability read?
The viability was 90% (inactive).

For `Brc1cccc(-c2nnc3sc(CNC4CCCC4)cn23)c1`, which viability is on record?
Its viability is 84% (inactive).

Which viability does the source give for `CCC(=O)N1c2ccc(S(=O)(=O)CCC(=O)N3CCn4c3nc3ccccc34)cc2CC1C` (configuration not stated) here?
Its viability is 84.1% (inactive).

With `Cc1cc(Cl)ccc1OCCCC(N)=O` as the compound, how does the viability read?
Its viability is 94% (inactive).

Which viability does the source give for `OC1(Cc2ccn[nH]2)CCCCC1` here?
The viability was 93.6% (inactive).

Which viability does the source give for `CC1(C)CC(=O)c2cc(C(=O)NCc3ccco3)c(=O)n(-c3ccc(Cl)cc3)c2C1` here?
Its viability is 97.2% (inactive).

For `CCn1c(Cc2ccc(OC)cc2)nnc1SCC(=O)Nc1cccc(C(=O)OC)c1`, which viability is on record?
Its viability is 81.8% (inactive).

For `COc1ccc(N2C(=O)CC(Sc3nnc(-c4ccccc4)o3)C2=O)cc1` (configuration not stated), which viability is on record?
Its viability is 95% (inactive).

Which viability does the source give for `COc1ccc2[nH]cc(C(=O)CN3CCN(C(=O)c4ccco4)CC3)c2c1` here?
Its viability is 101% (inactive).

Which viability does the source give for `O=C(CCSc1ccc(Cl)cc1)N1CCN(c2ncccn2)CC1` here?
Its viability is 94.5% (inactive).

Which viability does the source give for `CC1=C(C)CS(=O)N(S(=O)(=O)c2ccc(Cl)cc2)C1` (configuration not stated) here?
Its viability is 101% (inactive).

Which viability does the source give for `CN1C(=O)C(O)(CC(=O)c2cccc(-n3cccc3)c2)c2ccccc21` (configuration not stated) here?
The viability was 84.7% (inactive).

For `COc1ccc(NC(=O)CSc2nnc(CNC(=O)COc3ccc(Cl)cc3)o2)c(OC)c1`, which viability is on record?
The viability was 95.2% (inactive).

For `CN(CCO)c1cc(Sc2nc3ccccc3s2)c2nonc2c1[N+](=O)[O-]`, which viability is on record?
Its viability is 85.4% (inactive).

For `CC1=C(C)CS(=O)N(S(=O)(=O)c2ccccc2)C1` (configuration not stated), which viability is on record?
Its viability is 80.3% (inactive).

Which viability does the source give for `O=C1CC(Sc2nnc(-c3ccccc3O)o2)C(=O)N1c1ccccc1` (configuration not stated) here?
The viability was 93% (inactive).

With `COc1ccc(OC)c(C(=O)CSc2nnc(-c3ccc(OC)c(OC)c3)o2)c1` as the compound, how does the viability read?
Its viability is 86.2% (inactive).

With `Cc1ccc(-n2c(SCC(=O)Nc3nccs3)nc3c(c2=O)SCC3)cc1` as the compound, how does the viability read?
The viability was 100% (inactive).

Which viability does the source give for `COc1ccc2cc3cc(C(=O)NCCc4ccc(OC)c(OC)c4)oc3nc2c1` here?
The viability was 93.3% (inactive).

For `CC(C)(C)c1ccc(-c2nnc(SCC(=O)O)n2N)cc1`, which viability is on record?
The viability was 106% (inactive).

Which viability does the source give for `COc1ccc(OC)c(S(=O)(=O)N(C)CC(=O)N2CCN(c3ccc(F)cc3)CC2)c1` here?
Its viability is 100% (inactive).

For `COc1ccccc1NC(=O)C1C2C=CC(O2)C1C(=O)O` (configuration not stated), which viability is on record?
Its viability is 94.6% (inactive).

With `CC(C)OC(=O)NCCOC(=O)Nc1cccc(Cl)c1` as the compound, how does the viability read?
The viability was 89.1% (inactive).

Which viability does the source give for `O=C(Nc1cccnc1)c1ccc(Oc2ccccc2)cc1` here?
Its viability is 108% (inactive).
